Screening results: PubChem, several laboratories
Sampled rows, rich in hits. Any-hit rate of the full collection: about 0.91%.
G6PDH counter: L. mesenteroides G6PDH inhibition counter-screen | Purified L. mesenteroides G6PDH, diaphorase/resazurin coupled fluorescence, 45 min | inhibition, % at 5 µM | 200,000 compounds, 0.12% hits; in the data active = inhibition above about 50%
PMI act: increases human mannose-6-phosphate isomerase activity; P34949; purified human PMI, coupled resazurin fluorescence, 20 min; hits give high values; 1 = vehicle control, 0 substrate-free wells; activation factor at 20 µM; 190,000 compounds, 0.005% hits;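 active = activation factor of 2 or more at 20 µM, relative to plate controls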
DTT redox prof: compounds producing H2O2 with reducing agent – biochemical, NIH compound library profiling, artefact control for MLSCN library redox annotation, primary screen | AID 878 | 200,000 compounds, 0.03% hits | activation, % at 10 µM | DTT-dependent redox cycling H2O2, phenol red/HRP absorbance; 100% = 100 µM peroxide control, 0% = buffer;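 active = activation of at least 50% relative to the plate's high and low controls in the primary single-dose screen; inactive = activation below 50%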;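 note: compound incubated with DTT at 0.8 mM final as the reducing agent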
PMI act hi M6P: PMI (human) activation, high substrate. 190,000 compounds, 0.34% hits. AID 1216. coupled PMI enzyme assay, resazurin fluorescence, 20 min; hits give high values; 1 = untreated enzyme, 0 = substrate-free blank. activation factor at 20 µM;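 active = activation factor of 2 or more at 20 µM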
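Test system: human phosphomannose isomerase with PGI, G6PDH, diaphorase coupling enzymes / Doses: 20 µM compound, 1% DMSO / Times: enzyme reaction with compound 20 min at room temperature / Measured by: Diaphorase-driven resazurin-to-resorufin fluorescence, excitation 544, emission 590 nm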
TbHK1 inh: T. brucei hexokinase 1 inhibition | inhibition, % at 10 µM | 220,000 compounds, 0.11% hits | recombinant TbHK1, G6PDH-coupled NADH A340;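 active = inhibition of 50% or more in the single-dose primary screen; inactive = inhibition below 50%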
p97 ATPase inh: human p97 ATPase inhibition. P55072. recombinant p97 ATPase, Kinase-Glo ATP luminescence, 3 h. inhibition, % at 8 µM. 220,000 compounds, 0.42% hits; in the data active = inhibition above about 15%;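 note: 0% = DMSO vehicle and 100% = wells lacking enzyme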
Target sequence (P55072 whole entry, looked up): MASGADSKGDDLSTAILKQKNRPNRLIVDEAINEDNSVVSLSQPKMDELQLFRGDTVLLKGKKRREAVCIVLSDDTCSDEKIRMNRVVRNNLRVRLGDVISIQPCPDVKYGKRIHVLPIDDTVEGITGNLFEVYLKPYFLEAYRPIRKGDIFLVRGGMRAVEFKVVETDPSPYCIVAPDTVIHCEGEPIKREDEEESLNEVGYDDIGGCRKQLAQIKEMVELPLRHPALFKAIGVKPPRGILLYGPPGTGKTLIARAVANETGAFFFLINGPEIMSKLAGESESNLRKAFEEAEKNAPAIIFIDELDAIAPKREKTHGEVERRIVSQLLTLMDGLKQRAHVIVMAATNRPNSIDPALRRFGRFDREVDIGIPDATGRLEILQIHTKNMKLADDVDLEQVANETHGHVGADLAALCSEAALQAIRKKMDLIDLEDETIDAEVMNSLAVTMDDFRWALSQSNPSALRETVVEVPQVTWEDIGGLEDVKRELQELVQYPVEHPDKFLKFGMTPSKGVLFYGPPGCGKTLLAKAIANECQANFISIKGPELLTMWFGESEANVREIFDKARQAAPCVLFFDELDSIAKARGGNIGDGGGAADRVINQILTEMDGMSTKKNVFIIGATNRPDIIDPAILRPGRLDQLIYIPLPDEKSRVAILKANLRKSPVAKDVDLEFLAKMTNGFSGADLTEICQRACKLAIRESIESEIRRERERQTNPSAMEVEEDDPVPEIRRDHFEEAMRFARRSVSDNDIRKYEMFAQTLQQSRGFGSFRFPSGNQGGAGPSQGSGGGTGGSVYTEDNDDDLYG
An asterisk follows results filed as active; / = not tested or not shown.

SMILES	G6PDH counter	PMI act	DTT redox prof	PMI act hi M6P	TbHK1 inh	p97 ATPase inh
C=CCC1CCCCC12NC(=O)N(c1ccccc1)N2 (stereo not given)	/	/	/	/	-9	9
C/C(=N\Nc1ccc(F)cc1F)c1ccc(N2CCOCC2)cc1	3	1.6	0	2.4*	-23	7
Cc1ccccc1-c1cc2c(nn1)-c1ccccc1C2=O	53*	2*	0	2.5*	-13	4
O=C1CSC(c2cccnc2)N1c1ccc(Cl)cc1 (stereo not given)	-1	1	-1	0.9	0	1
COc1ccc(/C=N/NC(=O)c2ccc(C)cc2)cc1CN1CCN(c2ccc(F)cc2)CC1	0	1	-4	1	-7	3
CCOCCCNC(=S)NCCCNc1nc2ccc(C)cc2cc1C#N	7	1.6	0	2.1*	-3	4
Cc1ccc(S(=O)(=O)NNc2ccccc2)cc1	1	1.1	2	2.1*	2	-6
COc1ccc2[nH]c(C(O)(Cc3cccnc3)Cc3cccnc3)cc2c1	1	1	0	0.8	-3	5
Oc1cccc(Nc2nc(O)c(/C=C3\C=Nc4ccccc43)s2)c1	/	/	/	/	-6	32*
Cc1cc(C)c(S(=O)(=O)/N=C2/C=C(SCC(=O)O)C(=O)c3ccccc32)cc1C	51*	1.2	0	1.3	4	1
O=C(Cc1ccccc1)NN1C(=O)C2C3C=CC(C3)[C@@H]2C1=O (stereo not given in full)	10	1	0	0.9	-1	1
COc1ccc(Nc2ccc3c(c2)=NC2(CCCCC2)[N+]=3[O-])cc1	56*	0.2	4	0.3	-20	-4
CC(C)CNC(=S)NC1CCCC1	-1	1.1	0	1	-5	2
NNC(=O)c1ccc2ccccc2n1	2	1.2	0	1	0	0
Cc1ccc(NC(=O)c2ccc3ncsc3c2)cc1S(=O)(=O)N(C)C	/	/	/	/	-8	3
Cc1cc(=O)n(-c2ccc(O)cc2)[nH]1	4	1.3	0	1.7	7	21*
COc1cc(NC(=O)c2cccc3c2C(=O)N(Cc2cccnc2)C3)cc(OC)c1OC	-37	0.9	-2	0.9	1	2
O=C(Cn1cnc2c(nnn2-c2cccc(Cl)c2)c1=O)NCc1ccccc1	2	0.9	-1	1	-2	4
COc1ccc(C2CC(c3ccccc3)=NN2C(=O)CN2N=NC3C(=O)N(c4cccc(F)c4)C(=O)C32)cc1 (stereo not given)	4	0.8	0	0.9	-2	4
COc1ccc(C(=O)NC(C)(C)C)cc1S(=O)(=O)N1CCCC1	2	1	0	1	-6	-2
C/C(=N\Nc1cccc2cccnc12)c1ccc(C)cc1	4	1.6	-1	2.1*	-6	0
CCCC(=Nc1ccc(N)cc1)C1=C(O)C(C(=O)OC)C(C)(C)CC1=O (stereo not given)	1	0.6	1	0.7	-6	15*
C=CCNC(=S)/C(=C(\[O-])c1ccc(Cl)cc1)[n+]1ccccc1	/	/	/	/	-13	15*
COc1ccc(C(=O)Nc2cc(Cl)ccc2OC(=O)c2ccc(OC)cc2)cc1	6	0.9	-3	0.9	0	3
S=C1NC2(CCCCC2)Nc2ccccc21	4	1.7	-1	2.5*	-7	7
SMILES	G6PDH counter	PMI act	DTT redox prof	PMI act hi M6P	TbHK1 inh	p97 ATPase inh
CC1(C)Cc2ccccc2C2=NNC(=O)C2=N1	52*	0.2	-1	0.2	22	2
COc1ccc(NC(=O)C(=S)N2CCCC2)cc1	-2	1	0	1	0	5
CCOC(=O)C1=C(Cc2ccc(C)cc2)C(=O)c2ccccc2C1=O	54*	1.2	0	1.5	-3	2
O=C(Nc1ccc(Cl)cc1)[C@@H]1[C@@H]2C(=O)N(c3ccc4ccccc4c3)C(=O)[C@@H]2[C@H]2C=CC=NN21	0	1.5	1	2*	-8	7
CC(=O)C1C(c2ccc(O)cc2)NC(=O)NC1(O)C(F)(F)F (stereo not given)	/	/	/	/	-8	/
O=C(NCc1ccc(C(F)(F)F)cc1)C1CC(c2ccccc2[N+](=O)[O-])=NO1 (stereo not given)	8	0.9	2	0.9	-1	2
CC1CC(OCC(O)C[N+]2(C)CCOCC2)CC(C)(C)C1 (stereo not given)	8	0.9	0	1.1	-1	-5
CCCNC(=O)CN1C(=O)NC(Cc2c[nH]c3ccccc23)C1=O (stereo not given)	15	1.2	-2	1.2	-3	0
O=C1CCC2(CC1)NC(=O)N(c1ccccc1)N2	3	1.7	-1	2.6*	-3	4
